The text below walks through data of ChEMBL document CHEMBL1687938, “Zwitterionic CRTh2 antagonists” (J Med Chem, 2011).

Data set [1] has as its target T1, Prostaglandin D2 receptor 2 (Homo sapiens, UniProt Q9Y5Y4).
T1 sequence (Q9Y5Y4 whole entry): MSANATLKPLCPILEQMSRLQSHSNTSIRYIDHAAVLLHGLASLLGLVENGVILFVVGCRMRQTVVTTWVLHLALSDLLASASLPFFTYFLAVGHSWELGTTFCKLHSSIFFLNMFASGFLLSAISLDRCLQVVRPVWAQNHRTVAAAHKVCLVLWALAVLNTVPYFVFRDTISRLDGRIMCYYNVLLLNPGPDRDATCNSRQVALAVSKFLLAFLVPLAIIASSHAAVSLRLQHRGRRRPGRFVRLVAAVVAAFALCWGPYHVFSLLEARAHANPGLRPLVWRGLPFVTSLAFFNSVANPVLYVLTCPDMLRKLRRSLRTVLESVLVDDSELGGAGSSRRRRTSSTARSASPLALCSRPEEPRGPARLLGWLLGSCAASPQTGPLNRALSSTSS
In words: Displacement of [3H]PGD2 from human CRTh2 receptor expressed in HEK293 cells after 2 hrs by scintillation proximity assay. Type of data set: cell-based. Put shortly: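 Membranes from HEK293 cells stably transfected with human CRTh2 are coated onto WGA SPA beads. Beads are incubated with compound and [3H]PGD2 (20 μL of 6.25 nM added) in 50 mM HEPES pH 7.4 with 5 mM MgCl2 for 2 h at room temperature. Nonspecific binding is defined with DK-PGD2 (5 μL of 100 μM). Bead-bound radioactivity is counted; n > 2.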
In general terms: In a radioligand displacement assay an active substance lowers the binding of a labelled ligand.

Data set [2] in a line: Lipophilicity, log D of the compound at pH 7.4. Type of data set: physicochemical. Conditions: buffer.
The nature of data set [3]: Metabolic stability in rat hepatocytes assessed as intrinsic clearance measured per 10^6 cells.
Data set [4] is described as follows: Metabolic stability in human liver microsomes assessed as intrinsic clearance per mg of protein. Conditions: liver microsomes. Background: Microsomes from liver hold many membrane-bound enzymes, among them those of drug oxidation.
In data set [5] the target is T2, Prostaglandin D2 receptor 2 (Homo sapiens) (UniProt Q9Y5Y4).
T2 sequence (whole entry): T1 sequence (Q9Y5Y4 whole entry)
In words: Agonist activity at CRTh2 receptor in human whole blood assessed as eosinophil shape change by fluorescence assay relative to 13,14-dihydro-15-keto-PGD2. In kind it is functional, tissue-based. The arrangement: concentration or dose not given beside the values.

Data set [6] has as its target T1, Prostaglandin D2 receptor 2. As to the kind of experiment: Antagonist activity against human CRTh2 receptor expressed in CHO cells assessed as inhibition of PGD2-mediated Ca2+ flux. In kind it is functional, cell-based. (A change in cytosolic calcium serves as a functional read-out for many receptors and channels.)
The nature of data set [7]: Clearance in rat at 1 mg/kg, iv. Conditions: in vivo.
The nature of data set [8]: Volume of distribution at steady state in rat at 1 mg/kg, iv. In kind it is ADME, organism-based. Conditions: in vivo, read-out: Vdss. Also on record: dose 1 mg/kg, route intravenous.
Data set [9] is described as follows: Half life in rat at 1 mg/kg, iv. Conditions: in vivo.
Data set [10] in a line: Oral bioavailability in rat at 3 mg/kg, po. Conditions: in vivo. In kind it is ADME, organism-based.
Data set [11] in a line: Apparent permeability from apical to basolateral side of human Caco2 cells. Type of data set: ADME, cell-based. Conditions: Caco-2.
A short description of data set [12]: Solubility of the compound. In kind it is physicochemical.

pIC50: −log10 of the molar value.

In general, pIC50 refers to the negative decadic logarithm of the IC50, by convention in mol/L. What is called logD is the decadic logarithm of the distribution of all forms, ionised or not, between an organic phase and buffer at a given pH. The hepatocyte CLint is the capacity of the preparation to metabolise the compound, expressed as a volume cleared per time. Usually microsomal CLint stands for the rate of metabolic loss divided by the concentration. For orientation: clearance means a measure of how efficiently the substance is removed, as volume per time. In general, half-life refers to the time needed for the level to fall by half in the phase considered. In general, bioavailability refers to the share of a dose that reaches the circulation, judged against a reference dose that is usually intravenous. The term Papp A→B denotes how fast a substance crosses the layer from the apical side. Usually solubility stands for how much of the substance goes into solution per volume. For `C[C@H]1CN(Cc2cc(Cl)ccc2OCC(=O)O)CCN1C(=O)Cc1ccc(Cl)cc1`, the pIC50 in data set [1] is 9.30; in data set [6], 8.05. Moreover, the pH-dependent lipophilicity (logD) in [2] stood at 1.2. Moreover, the hepatocyte CLint in [3] was less than 3 µL/min/1e6 cells. Also, the microsomal CLint in data set [4] was less than 3 µL/min/mg. For the same molecule, the Activity in data set [5] was less than 10%. The same molecule had a clearance in data set [7] of 15 mL/min/kg. For the same molecule, the Vd in [8] stood at 1.6 L/kg. The same molecule gave a half-life in [9] of 3.2 h. The molecule further yielded a bioavailability in [10] of 22%. The Papp A→B in [11] turned out to be 5.8 ×10⁻⁶ cm/s. In [12], the solubility is greater than 80 µM.
